Screening results as filed in PubChem.
Hits are enriched below; roughly 3.3% of the tested compounds scored in any of these assays.
Jurkat viability: cytotoxic compounds reducing Jurkat cell viability; actives 1.2% (n = 56,000); Jurkat E6.1 viability, ATP luminescence, 48 h; inhibition, % at 4 µM;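 active = inhibition above the mean inhibition of all tested compounds plus 3 SD, cut at about 28% in these data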
HEK293 NFkB inh: inhibitors of the PMA/ionomycin-induced NF-kB reporter in HEK293 cells; actives 0.21% (n = 62,000); AID 465; HEK-293 NF-kB luciferase reporter, luminescence; inhibition, % at 3 µM;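 active = inhibition above the mean of all tested compounds plus 3 SD, cut at about 40% in these data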;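 also: 0% = stimulated DMSO wells and 100% = 10 µM reference inhibitor 5653914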
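System – HEK-293 cells with stable firefly luciferase reporter driven by four HIV NF-kB elements · Doses – one dose, 3 µM · Schedule – 1 h compound pre-incubation, 16 h PMA/ionomycin at 37 °C · Technique – luminescence from luciferase substrate reagent · Measure – percent inhibition normalized per plate to DMSO and reference-inhibitor controls · Replicates – tested once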
5HT1a antag: blocks the human serotonin 5-HT1a receptor; P08908; CHO 5-HT1a Ga15 NFAT-bla reporter, antagonist mode; inhibition, % at 10 µM; actives 0.68% (n = 62,000); AID 612;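 active = inhibition above the mean of all tested compounds plus 3 SD, cut at about 43% in these data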;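 also: receptor stimulated by 5-CT agonist at 100 nM near EC80; beta-lactamase reporter measured by ratiometric fluorescence of a cleavable substrate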
HTR1A agonist: activates the human 5-HT1a serotonin receptor; P08908; CHO 5-HT1a Ga15 NFAT-bla reporter, FRET ratio; 0% basal, 100% maximal reference agonist; activation, % at 10 µM; actives 0.56% (n = 65,000);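 active = activation above the screen-wide mean activation plus 3 SD, cut at about 19% in these data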;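 also: 0% = DMSO wells and 100% = 5-CT at EC100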
5HT1E ag: 5-HT1E (human) receptor agonism; CHO 5-HT1E Ga15 NFAT-bla reporter, FRET; 0% DMSO wells, 100% control agonist wells; activation, % at 6 µM; actives 0.69% (n = 65,000); AID 574;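 active = activation above a set limit, the screen-wide mean activation plus 3 SD, cut at about 8.5% in these data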;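 also: 100% = positive control agonist at 1 µM giving full maximal response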
Target sequence (P28566 whole entry, looked up): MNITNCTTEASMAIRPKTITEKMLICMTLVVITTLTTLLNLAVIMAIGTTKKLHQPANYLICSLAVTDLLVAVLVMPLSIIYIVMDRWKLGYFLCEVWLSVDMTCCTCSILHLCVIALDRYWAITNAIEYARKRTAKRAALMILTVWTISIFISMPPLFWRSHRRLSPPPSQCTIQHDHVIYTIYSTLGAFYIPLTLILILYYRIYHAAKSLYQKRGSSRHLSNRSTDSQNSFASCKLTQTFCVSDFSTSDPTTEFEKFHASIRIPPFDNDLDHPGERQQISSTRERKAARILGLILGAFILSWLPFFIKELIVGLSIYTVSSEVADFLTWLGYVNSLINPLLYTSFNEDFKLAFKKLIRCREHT
HTR1E antagonist: 5-HT1E (human) receptor antagonism; P28566; inhibition, % at 6 µM; actives 0.99% (n = 65,000); CHO 5-HT1E Ga15 NFAT-bla reporter, FRET, antagonist;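 active = inhibition above a set limit, the mean inhibition across every tested compound plus 3 SD, cut at about 29% in these data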;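 also: signal is the 460 over 535 nm emission ratio of beta-lactamase substrate; 0% = agonist plus DMSO wells and 100% = wells without agonist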
An asterisk follows results filed as active.

Results for COc1ccccc1N1CC(O)=C(c2nc3ccccc3c(=O)[nH]2)C1=N ?
Jurkat viability: -6.3; HEK293 NFkB inh: 21.2; 5HT1a antag: 8.0; HTR1A agonist: 0.5; 5HT1E ag: 0.1; HTR1E antagonist: -3.1

What do the screens show for `Cc1cc(NC(=O)CCS(=O)(=O)c2nc(-c3ccccc3)cc(C(F)(F)F)n2)no1`?
Jurkat viability: 32.7*; HEK293 NFkB inh: 7.9; 5HT1a antag: 61.0*; HTR1A agonist: 1.4; 5HT1E ag: 0.3; HTR1E antagonist: 40.0*

How did COC(=O)c1nnn(-c2nonc2N)c1CSc1ccc(Cl)cc1 do in these assays?
Jurkat viability: 0.7; HEK293 NFkB inh: 4.8; 5HT1a antag: 15.4; HTR1A agonist: -1.5; 5HT1E ag: -1.1; HTR1E antagonist: 29.7*

How did Cc1ccc(C(=O)Nc2ccc(Cl)cn2)cc1 do in these assays?
Jurkat viability: 76.5*; HEK293 NFkB inh: -27.1; 5HT1a antag: 7.2; HTR1A agonist: -2.1; 5HT1E ag: 0.5; HTR1E antagonist: 2.7

How did COc1cc(C2C(C#N)=C(N)Oc3cc(N(C)C)ccc32)cc2c1OCO2 (centres undefined) do in these assays?
Jurkat viability: 15.4; HEK293 NFkB inh: 63.0*; 5HT1a antag: 4.2; HTR1A agonist: -1.7; 5HT1E ag: 0.1; HTR1E antagonist: 42.6*

Results for CCOC(=O)N1CCN(C(=O)c2ccccc2CCc2ccccc2)CC1 ?
Jurkat viability: -7.5; HEK293 NFkB inh: 14.2; 5HT1a antag: 8.6; HTR1A agonist: 0.3; 5HT1E ag: -0.4; HTR1E antagonist: -1.8

How did CSc1ncccc1C(=O)OCC(=O)NC1CCS(=O)(=O)C1 (centres undefined) do in these assays?
Jurkat viability: -6.5; HEK293 NFkB inh: 7.8; 5HT1a antag: -1.5; HTR1A agonist: 20.9*; 5HT1E ag: -0.6; HTR1E antagonist: 8.2

What do the screens show for `O=C(CC1Oc2ccccc2NC1=O)NCCc1ccccc1` (centres undefined)?
Jurkat viability: -0.2; HEK293 NFkB inh: 7.0; 5HT1a antag: 8.4; HTR1A agonist: 48.7*; 5HT1E ag: 0.8; HTR1E antagonist: 1.2

Results for COc1cc(Cn2c(-c3nonc3N)nc3ccccc32)ccc1C ?
Jurkat viability: 30.7*; HEK293 NFkB inh: 22.8; 5HT1a antag: 64.3*; HTR1A agonist: -5.5; 5HT1E ag: -1.2; HTR1E antagonist: 52.2*

How did CC(=NCCN1CCNCC1)C1=C(O)CC(C)(C)CC1=O do in these assays?
Jurkat viability: 1.1; HEK293 NFkB inh: 4.6; 5HT1a antag: -14.7; HTR1A agonist: 0.1; 5HT1E ag: -0.3; HTR1E antagonist: -6.7

Results for COc1ccccc1-c1cc(C(F)(F)F)nc(S(=O)(=O)CCCC(=O)N2CCOCC2)n1 ?
Jurkat viability: 61.9*; HEK293 NFkB inh: -4.7; 5HT1a antag: 26.5; HTR1A agonist: 7.9; 5HT1E ag: 4.7; HTR1E antagonist: 58.8*

What do the screens show for `O=S(=O)(c1ccccc1)N(C1=NCCS1)S(=O)(=O)c1ccccc1`?
Jurkat viability: -4.5; HEK293 NFkB inh: 4.1; 5HT1a antag: -17.7; HTR1A agonist: -2.3; 5HT1E ag: -0.4; HTR1E antagonist: -4.9

How did O=S(=O)(c1cccc(S(=O)(=O)N2CCCC2)c1)c1cccc(S(=O)(=O)N2CCCC2)c1 do in these assays?
Jurkat viability: -1.7; HEK293 NFkB inh: 12.3; 5HT1a antag: -5.9; HTR1A agonist: -6.3; 5HT1E ag: -0.9; HTR1E antagonist: -5.9

What do the screens show for `CCN(C1CCCCC1)S(=O)(=O)c1ccc(S(=O)(=O)NCc2ccncc2)cc1`?
Jurkat viability: 68.7*; HEK293 NFkB inh: 34.6; 5HT1a antag: -11.1; HTR1A agonist: -0.6; 5HT1E ag: 0.3; HTR1E antagonist: -4.0

How did CC(C)OCCCNC(=O)c1cc2c(=O)n(C)c3ccccc3c2n1C do in these assays?
Jurkat viability: 6.3; HEK293 NFkB inh: -3.4; 5HT1a antag: -2.2; HTR1A agonist: 0.0; 5HT1E ag: 0.9; HTR1E antagonist: 4.2

Results for Cn1ncc(N)c1C(=O)Nc1cccc(C(F)(F)F)c1 ?
Jurkat viability: 0.7; HEK293 NFkB inh: -5.6; 5HT1a antag: -7.7; HTR1A agonist: 44.9*; 5HT1E ag: -0.6; HTR1E antagonist: 1.7

How did Cc1ccccc1CS(=O)(=O)CCC(=O)NCCCN1CCN(c2ccccc2F)CC1 do in these assays?
Jurkat viability: 10.0; HEK293 NFkB inh: 11.4; 5HT1a antag: 10.7; HTR1A agonist: 1.1; 5HT1E ag: -0.6; HTR1E antagonist: 10.5

How did Cn1c(=O)cc(SCC(=O)NCCCN2CCN(c3ccccc3F)CC2)c2ccccc21 do in these assays?
Jurkat viability: 3.5; HEK293 NFkB inh: 6.3; 5HT1a antag: 60.3*; HTR1A agonist: 13.7; 5HT1E ag: 1.1; HTR1E antagonist: -3.1

Results for CCN1CCCC1CNC(=O)C1c2cc(OC)c(OC)cc2C(=O)N(C)C1c1cccnc1 (centres undefined) ?
HEK293 NFkB inh: 0.2; 5HT1a antag: -6.0; HTR1A agonist: -1.7; 5HT1E ag: 0.8; HTR1E antagonist: 0.1

What do the screens show for `COc1cc2c(cc1OC)-c1cc(N3CCCCCC3)nc(=O)n1CC2`?
Jurkat viability: -4.5; HEK293 NFkB inh: 15.9; 5HT1a antag: 8.2; HTR1A agonist: 1.4; 5HT1E ag: 0.6; HTR1E antagonist: 40.8*

How did COc1ccc(Nc2nc(N3CCCC3)nc3ccccc23)c(OC)c1 do in these assays?
Jurkat viability: 27.9*; HEK293 NFkB inh: 16.0; 5HT1a antag: 25.6; HTR1A agonist: -1.2; 5HT1E ag: 0.6; HTR1E antagonist: -6.6

Results for CCn1c2ccccc2c2nnc(SCC(=O)N3CC(C)OC(C)C3)nc21 (centres undefined) ?
Jurkat viability: 1.5; HEK293 NFkB inh: 7.1; 5HT1a antag: -3.3; HTR1A agonist: -0.5; 5HT1E ag: 0.5; HTR1E antagonist: 16.7

What do the screens show for `O=C(O)CCNc1cc2ccccc2cc1C(=O)O`?
Jurkat viability: 1.9; HEK293 NFkB inh: -5.6; 5HT1a antag: -0.1; HTR1A agonist: -3.6; 5HT1E ag: -1.1; HTR1E antagonist: 4.3

Results for OCCOCCn1c(-c2ccccc2)nc(=S)c2c1CCCC2 ?
Jurkat viability: -1.9; HEK293 NFkB inh: 3.3; 5HT1a antag: -6.0; HTR1A agonist: -1.7; 5HT1E ag: 0.8; HTR1E antagonist: 8.5

Results for O=C1C=C(N2CCN(C3=CC(=O)CCC3)CC2)CCC1 ?
HTR1A agonist: 4.2; 5HT1E ag: -2.1; HTR1E antagonist: -5.3

Results for CCOC(=O)C1CCCN(C(=O)CSc2nccn2C)C1 (centres undefined) ?
Jurkat viability: -7.4; HEK293 NFkB inh: 7.3; 5HT1a antag: -4.7; HTR1A agonist: -4.9; 5HT1E ag: 0.1; HTR1E antagonist: -0.8

What do the screens show for `COc1ccc(C(=O)N2CCCC2)cc1`?
Jurkat viability: 5.3; HEK293 NFkB inh: 17.6; 5HT1a antag: 3.2; HTR1A agonist: -1.5; 5HT1E ag: -0.5; HTR1E antagonist: -9.5

Results for COc1cc2c(cc1OC)-c1cc(Nc3ccc4c(c3)OCCO4)nc(=O)n1CC2 ?
Jurkat viability: 1.7; HEK293 NFkB inh: 30.3; 5HT1a antag: 14.5; HTR1A agonist: -1.4; 5HT1E ag: -0.5; HTR1E antagonist: 39.6*

What do the screens show for `Cc1nnc(NCc2ccncc2)c2ccccc12`?
Jurkat viability: 1.8; HEK293 NFkB inh: 22.8; 5HT1a antag: 5.3; HTR1A agonist: 88.3*; 5HT1E ag: 0.9; HTR1E antagonist: -5.0
